Laboratory results from ChEMBL document CHEMBL4052710 (Bioorg Med Chem Lett, 2017).
Calls of active or inactive are those of the source. No cut-off for these calls is given here.

Assays:
T47D [1] = experiment: Induction of apoptosis in human T47D cells assessed as necrotic cells level at 1 uM incubated for 48 hrs by annexin V-FITC and propidium iodide staining based flow cytometry (reference value: 2.79%); format: functional
[2] = molecular target: CDK2/Cyclin A2 (Homo sapiens) (UniProt P24941+P20248); experiment: Inhibition of human CDK2/CyclinA at 1 uM by enzymatic radiometric assay; format: protein-complex assay
How it was run: (§1)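 Kinase panel run through the Eurofins KinaseProfiler, with compound at a fixed 1 µM. Values are means of two independent experiments.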

NCI-H460 [3] = experiment: Growth inhibition of human H460 cells incubated for 72 hrs at 10 uM by CCK8 assay; format: functional; details: NCI-H460, 72 h, read-out: GI
How it was run: (§2)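 CCK8 viability assay on a panel of human cancer cell lines, with an initial screen at fixed concentrations of 1 µM and 10 µM.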

HeLa = experiment: Growth inhibition of human HeLa cells incubated for 72 hrs at 10 uM by CCK8 assay; format: functional; details: read-out: GI; how it was run: as §2
NCI-H1299 [4] = experiment: Growth inhibition of human H1299 cells incubated for 72 hrs at 1 uM by CCK8 assay; format: functional; details: NCI-H1299, 72 h, read-out: GI; how it was run: as §2
T47D [5] = experiment: Induction of apoptosis in human T47D cells incubated for 48 hrs by annexin V-FITC and propidium iodide staining based flow cytometry; format: functional, cell-based
OVCAR-5 = experiment: Growth inhibition of human OVCAR5 cells incubated for 72 hrs at 10 uM by CCK8 assay; format: functional; details: OVCAR-5, 72 h, read-out: GI; how it was run: as §2
T47D [6] = experiment: Induction of apoptosis in human T47D cells assessed as necrotic cells level at 0.25 uM incubated for 48 hrs by annexin V-FITC and propidium iodide staining based flow cytometry (reference value: 2.79%); format: functional
NCI-H460 [7] = experiment: Growth inhibition of human H460 cells incubated for 72 hrs at 1 uM by CCK8 assay; format: functional; details: NCI-H460, 72 h, read-out: GI; how it was run: as §2
T47D [8] = experiment: Growth inhibition of human T47D cells incubated for 72 hrs at 1 uM by CCK8 assay; format: functional; details: read-out: GI; how it was run: as §2
NCI-H460 [9] = experiment: Growth inhibition of human H460 cells incubated for 72 hrs by CCK8 assay; format: functional, cell-based; details: NCI-H460, 72 h
T47D [10] = experiment: Induction of cell cycle arrest in human T47D cells assessed as increase in G0/G1 phase accumulation at 0.1 to 1 uM incubated for 24 hrs by flow cytometry; format: functional, cell-based
How it was run: (§3)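 Cells were treated for 24 h with compound at 0.1, 0.5 and 1 µM, with LEE011 or vehicle (DMSO) alongside. Cell-cycle phase distribution was then determined by flow cytometry.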

NCI-H1299 [11] = experiment: Growth inhibition of human H1299 cells incubated for 72 hrs by CCK8 assay; format: functional, cell-based; details: NCI-H1299, 72 h
MCF7 = experiment: Growth inhibition of human MCF7 cells incubated for 72 hrs by CCK8 assay; format: functional, cell-based; details: MCF7, 72 h
Mus musculus = experiment: Toxicity in mouse 4T1 cells xenografted BALB/C mouse assessed as induction of body weight loss at 50 to 150 mg/kg/day, ip dosed for 21 consecutive days; format: organism-based; details: in vivo
How it was run: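 Tumor cells were implanted orthotopically into the mammary fat pads of female BALB/c mice aged 6-8 weeks. Once tumors averaged 100 mm3, mice received daily IP injections of 50, 100 or 150 mg/kg/day, or solvent control, for 21 consecutive days. Body weight was tracked and reported as mean with SD.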

SiHa = experiment: Growth inhibition of human SiHa cells incubated for 72 hrs at 1 uM by CCK8 assay; format: functional; details: read-out: GI; how it was run: as §2
T47D [12] = experiment: Growth inhibition of human T47D cells incubated for 72 hrs by CCK8 assay; format: functional, cell-based
[13] = molecular target: Cyclin-dependent kinase 5/CDK5 activator 1 (Homo sapiens) (UniProt Q00535+Q15078); experiment: Inhibition of human CDK5/p25 at 1 uM by enzymatic radiometric assay; format: protein-complex assay
T47D [14] = experiment: Induction of apoptosis in human T47D cells assessed as necrotic cells level at 0.5 uM incubated for 48 hrs by annexin V-FITC and propidium iodide staining based flow cytometry (reference value: 2.79%); format: functional
CDK9/cyclin T1 = CDK9/cyclin T1 (Homo sapiens, UniProt P50750); experiment: Inhibition of human CDK9/CyclinT1 by enzymatic radiometric assay; format: protein-complex assay
How it was run: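 IC50 was determined through a commercial kinase profiling service. Values are the mean of two independent experiments.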

T47D [15] = experiment: Induction of cell cycle arrest in human T47D cells assessed as increase in G2 phase accumulation at 0.1 to 1 uM incubated for 24 hrs by flow cytometry; format: functional, cell-based; how it was run: as §3
NCI-H1299 [16] = experiment: Growth inhibition of human H1299 cells incubated for 72 hrs at 10 uM by CCK8 assay; format: functional; details: NCI-H1299, 72 h, read-out: GI; how it was run: as §2
T47D [17] = experiment: Induction of cell cycle arrest in human T47D cells assessed as reduction in S phase accumulation at 0.1 to 1 uM incubated for 24 hrs by flow cytometry; format: functional, cell-based; how it was run: as §3
[18] = molecular target: CDK12/Cyclin K (Homo sapiens) (UniProt O75909+Q9NYV4); experiment: Inhibition of human CDK12/CyclinK at 1 uM by enzymatic radiometric assay; format: protein-complex assay; how it was run: as §1
Chain of CDK12/Cyclin K (Homo sapiens) (O75909 whole entry, looked up): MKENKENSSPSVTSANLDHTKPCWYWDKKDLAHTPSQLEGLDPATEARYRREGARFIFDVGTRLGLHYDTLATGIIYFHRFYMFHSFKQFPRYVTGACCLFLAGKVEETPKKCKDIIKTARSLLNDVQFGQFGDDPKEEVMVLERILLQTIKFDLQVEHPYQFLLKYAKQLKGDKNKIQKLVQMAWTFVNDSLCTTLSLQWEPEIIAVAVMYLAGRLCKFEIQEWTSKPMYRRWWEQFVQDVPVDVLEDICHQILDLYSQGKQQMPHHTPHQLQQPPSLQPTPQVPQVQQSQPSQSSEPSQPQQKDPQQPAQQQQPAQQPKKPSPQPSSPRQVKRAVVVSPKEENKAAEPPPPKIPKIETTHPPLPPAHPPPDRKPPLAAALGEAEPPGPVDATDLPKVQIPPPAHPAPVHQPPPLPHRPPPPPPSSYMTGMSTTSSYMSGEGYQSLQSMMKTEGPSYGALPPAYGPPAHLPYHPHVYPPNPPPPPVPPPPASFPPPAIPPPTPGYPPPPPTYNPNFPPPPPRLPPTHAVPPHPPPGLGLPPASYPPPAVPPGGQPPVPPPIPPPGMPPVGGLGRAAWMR
Chain of CDK12/Cyclin K (Homo sapiens) (Q9NYV4 whole entry, looked up): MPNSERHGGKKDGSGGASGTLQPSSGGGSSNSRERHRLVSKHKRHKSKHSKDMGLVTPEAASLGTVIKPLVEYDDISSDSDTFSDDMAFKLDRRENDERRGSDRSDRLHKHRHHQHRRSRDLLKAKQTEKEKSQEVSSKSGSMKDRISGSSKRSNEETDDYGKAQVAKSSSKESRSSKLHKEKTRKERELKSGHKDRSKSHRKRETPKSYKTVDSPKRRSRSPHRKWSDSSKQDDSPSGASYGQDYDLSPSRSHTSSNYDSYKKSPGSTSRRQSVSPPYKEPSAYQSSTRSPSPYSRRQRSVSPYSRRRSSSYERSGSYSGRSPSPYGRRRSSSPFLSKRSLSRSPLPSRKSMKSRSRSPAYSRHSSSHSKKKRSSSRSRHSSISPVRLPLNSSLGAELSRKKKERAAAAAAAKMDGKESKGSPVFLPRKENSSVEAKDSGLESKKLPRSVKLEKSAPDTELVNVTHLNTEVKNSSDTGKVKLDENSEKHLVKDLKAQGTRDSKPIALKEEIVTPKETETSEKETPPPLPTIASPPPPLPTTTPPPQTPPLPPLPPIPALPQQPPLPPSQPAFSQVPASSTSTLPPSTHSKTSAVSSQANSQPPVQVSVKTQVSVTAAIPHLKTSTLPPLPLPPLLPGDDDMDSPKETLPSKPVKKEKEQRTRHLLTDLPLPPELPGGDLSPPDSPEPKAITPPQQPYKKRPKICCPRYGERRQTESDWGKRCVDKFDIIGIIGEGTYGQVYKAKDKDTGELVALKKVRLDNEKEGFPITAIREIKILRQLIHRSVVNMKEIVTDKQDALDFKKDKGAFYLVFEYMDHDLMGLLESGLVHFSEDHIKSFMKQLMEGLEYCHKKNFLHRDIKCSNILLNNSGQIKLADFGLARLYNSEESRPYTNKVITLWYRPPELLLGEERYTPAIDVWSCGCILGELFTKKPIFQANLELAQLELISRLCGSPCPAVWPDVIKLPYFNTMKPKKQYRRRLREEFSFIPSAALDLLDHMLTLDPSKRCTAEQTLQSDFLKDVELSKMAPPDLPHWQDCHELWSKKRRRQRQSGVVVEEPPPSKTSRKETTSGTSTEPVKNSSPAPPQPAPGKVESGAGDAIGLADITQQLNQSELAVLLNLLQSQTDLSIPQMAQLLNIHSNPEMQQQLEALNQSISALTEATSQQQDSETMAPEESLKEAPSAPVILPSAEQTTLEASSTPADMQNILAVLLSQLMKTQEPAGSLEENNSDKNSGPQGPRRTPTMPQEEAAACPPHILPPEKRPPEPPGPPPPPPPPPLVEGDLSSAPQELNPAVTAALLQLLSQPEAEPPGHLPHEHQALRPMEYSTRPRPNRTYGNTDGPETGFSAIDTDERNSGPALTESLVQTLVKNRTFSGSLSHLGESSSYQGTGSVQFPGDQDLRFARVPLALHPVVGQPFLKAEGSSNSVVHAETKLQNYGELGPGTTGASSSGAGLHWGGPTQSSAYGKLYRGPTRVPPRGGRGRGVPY

Chain of CDK9/cyclin T1 (O60563 whole entry): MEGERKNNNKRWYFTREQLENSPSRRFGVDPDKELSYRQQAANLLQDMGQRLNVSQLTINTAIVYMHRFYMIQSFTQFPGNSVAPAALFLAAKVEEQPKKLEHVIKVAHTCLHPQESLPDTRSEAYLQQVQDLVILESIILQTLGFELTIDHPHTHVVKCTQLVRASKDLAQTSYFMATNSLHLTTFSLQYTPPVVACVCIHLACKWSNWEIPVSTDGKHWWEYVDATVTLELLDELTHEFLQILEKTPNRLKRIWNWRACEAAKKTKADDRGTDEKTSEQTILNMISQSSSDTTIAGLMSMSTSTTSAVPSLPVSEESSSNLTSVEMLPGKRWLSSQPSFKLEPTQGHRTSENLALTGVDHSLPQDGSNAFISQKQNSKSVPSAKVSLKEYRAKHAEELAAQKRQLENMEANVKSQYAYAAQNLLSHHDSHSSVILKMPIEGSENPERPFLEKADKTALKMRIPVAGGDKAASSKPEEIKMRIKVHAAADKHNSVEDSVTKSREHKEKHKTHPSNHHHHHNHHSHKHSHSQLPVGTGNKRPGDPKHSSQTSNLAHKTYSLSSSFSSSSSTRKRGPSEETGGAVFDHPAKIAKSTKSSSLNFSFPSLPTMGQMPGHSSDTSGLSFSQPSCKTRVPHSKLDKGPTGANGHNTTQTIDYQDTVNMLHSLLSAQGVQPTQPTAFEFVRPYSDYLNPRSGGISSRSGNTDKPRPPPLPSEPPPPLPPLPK
Chain of CDK9/cyclin T1 (P50750 whole entry): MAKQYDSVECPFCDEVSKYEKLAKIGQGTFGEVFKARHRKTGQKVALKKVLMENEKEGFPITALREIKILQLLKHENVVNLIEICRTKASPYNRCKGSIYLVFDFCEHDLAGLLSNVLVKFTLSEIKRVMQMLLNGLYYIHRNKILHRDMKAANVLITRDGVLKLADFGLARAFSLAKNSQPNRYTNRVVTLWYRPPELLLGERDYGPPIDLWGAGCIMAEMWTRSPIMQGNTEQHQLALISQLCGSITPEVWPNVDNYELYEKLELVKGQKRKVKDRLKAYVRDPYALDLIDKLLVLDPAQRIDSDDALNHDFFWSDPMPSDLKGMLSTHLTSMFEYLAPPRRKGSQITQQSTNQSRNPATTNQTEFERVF
Chain of Cyclin-dependent kinase 5/CDK5 activator 1 (Homo sapiens) (Q00535 whole entry): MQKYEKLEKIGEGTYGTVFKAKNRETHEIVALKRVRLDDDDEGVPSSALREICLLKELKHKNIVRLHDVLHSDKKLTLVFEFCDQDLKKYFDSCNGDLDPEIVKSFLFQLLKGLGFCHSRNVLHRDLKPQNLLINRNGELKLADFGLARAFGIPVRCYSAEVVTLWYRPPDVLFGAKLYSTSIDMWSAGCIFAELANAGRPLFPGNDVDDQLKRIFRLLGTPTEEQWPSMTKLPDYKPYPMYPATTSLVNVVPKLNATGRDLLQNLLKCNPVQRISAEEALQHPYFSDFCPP
Chain of Cyclin-dependent kinase 5/CDK5 activator 1 (Homo sapiens) (Q15078 99-307 partner limits assumed): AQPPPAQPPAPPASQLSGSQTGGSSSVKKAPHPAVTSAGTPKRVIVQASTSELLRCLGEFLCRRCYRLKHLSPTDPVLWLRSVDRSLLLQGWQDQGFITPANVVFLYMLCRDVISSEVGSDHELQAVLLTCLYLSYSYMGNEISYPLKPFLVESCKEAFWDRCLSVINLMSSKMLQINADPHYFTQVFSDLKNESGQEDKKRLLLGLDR

CN(C)C(=O)c1cc2cnc(Nc3ccc(NC(=O)C4(C(=O)Nc5ccc(F)cc5)CC4)cc3)nc2n1C1CCCC1
Activity (T47D [1]): 1.39% | inhibition [2]: 29% | inhibition of growth at 10 µM (NCI-H460 [3]): 102% | inhibition of growth at 10 µM (HeLa): 73.7% | inhibition of growth at 1 µM (NCI-H1299 [4]): 93.3% | Activity (T47D [5]): Dose-dependent effect | inhibition of growth at 10 µM (OVCAR-5): 79.7% | Activity (T47D [6]): 2.01% | inhibition of growth at 1 µM (NCI-H460 [7]): 79.9% | inhibition of growth at 1 µM (T47D [8]): 74.7% | IC50 (NCI-H460 [9]): 359 nM | Activity (T47D [10]): Active | IC50 (NCI-H1299 [11]): 221 nM | IC50 (MCF7): 338 nM | Activity (Mus musculus): Non-Toxic | inhibition of growth at 1 µM (SiHa): 36.5% | IC50 (T47D [12]): 358 nM | inhibition [13]: 86% | Activity (T47D [14]): 2.69% | IC50 (CDK9/cyclin T1): 12 nM | Activity (T47D [15]): Active | inhibition of growth at 10 µM (NCI-H1299 [16]): 90.8% | Activity (T47D [17]): Active | inhibition [18]: 24%
